In assay [1] the target is T1, Mitogen-activated protein kinase kinase kinase 5 (Homo sapiens, UniProt Q99683).
T1 sequence (Q99683 whole entry): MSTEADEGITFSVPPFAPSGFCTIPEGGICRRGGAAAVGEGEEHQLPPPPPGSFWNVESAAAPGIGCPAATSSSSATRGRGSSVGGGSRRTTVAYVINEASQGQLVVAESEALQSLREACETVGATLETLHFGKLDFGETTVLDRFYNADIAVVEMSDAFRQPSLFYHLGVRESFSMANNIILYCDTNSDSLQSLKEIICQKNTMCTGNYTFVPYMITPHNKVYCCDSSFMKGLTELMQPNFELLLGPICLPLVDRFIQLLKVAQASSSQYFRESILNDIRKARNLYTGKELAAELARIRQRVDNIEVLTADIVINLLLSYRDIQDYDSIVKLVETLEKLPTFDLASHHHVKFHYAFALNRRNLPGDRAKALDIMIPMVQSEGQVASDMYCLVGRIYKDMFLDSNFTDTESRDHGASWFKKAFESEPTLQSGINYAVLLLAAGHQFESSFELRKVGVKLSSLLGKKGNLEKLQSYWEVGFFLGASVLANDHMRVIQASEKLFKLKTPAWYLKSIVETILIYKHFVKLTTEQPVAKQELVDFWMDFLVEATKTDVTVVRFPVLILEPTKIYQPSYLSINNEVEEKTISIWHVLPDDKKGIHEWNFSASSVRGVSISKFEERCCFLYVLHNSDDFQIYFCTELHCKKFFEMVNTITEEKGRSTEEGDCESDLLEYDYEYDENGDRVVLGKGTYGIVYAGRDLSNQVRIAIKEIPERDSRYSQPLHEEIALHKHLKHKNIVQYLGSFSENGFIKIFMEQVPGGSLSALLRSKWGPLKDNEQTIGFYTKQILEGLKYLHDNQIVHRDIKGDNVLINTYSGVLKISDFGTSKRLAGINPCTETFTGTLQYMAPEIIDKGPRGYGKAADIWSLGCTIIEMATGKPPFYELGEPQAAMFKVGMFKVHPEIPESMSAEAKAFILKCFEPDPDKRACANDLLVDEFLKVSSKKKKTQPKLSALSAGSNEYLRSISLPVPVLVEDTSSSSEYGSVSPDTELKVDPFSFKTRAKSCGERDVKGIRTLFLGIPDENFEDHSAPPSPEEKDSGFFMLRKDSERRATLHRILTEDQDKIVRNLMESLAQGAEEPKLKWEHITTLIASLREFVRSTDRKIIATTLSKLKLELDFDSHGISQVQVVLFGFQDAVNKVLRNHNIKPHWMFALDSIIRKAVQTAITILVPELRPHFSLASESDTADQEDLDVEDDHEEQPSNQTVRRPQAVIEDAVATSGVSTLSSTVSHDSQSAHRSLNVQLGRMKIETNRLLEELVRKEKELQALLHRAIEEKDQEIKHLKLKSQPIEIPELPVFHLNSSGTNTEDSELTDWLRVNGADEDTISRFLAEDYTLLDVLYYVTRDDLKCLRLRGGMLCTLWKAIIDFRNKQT
Briefly: Inhibition of human ASK1 using MBP as substrate incubated for 10 mins prior to ATP addition measured after 20 mins by liquid scintillation counting analysis. The essentials:
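Inhibitor added from a DMSO stock is incubated with enzyme on ice for 10 min. The reaction is started with ATP plus MgCl₂ in MOPS pH 7.2, and labeled and unlabeled ATP are combined.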

The target of assay [2] is T2, Aurora kinase A (Homo sapiens) (UniProt O14965).
T2 sequence (whole entry): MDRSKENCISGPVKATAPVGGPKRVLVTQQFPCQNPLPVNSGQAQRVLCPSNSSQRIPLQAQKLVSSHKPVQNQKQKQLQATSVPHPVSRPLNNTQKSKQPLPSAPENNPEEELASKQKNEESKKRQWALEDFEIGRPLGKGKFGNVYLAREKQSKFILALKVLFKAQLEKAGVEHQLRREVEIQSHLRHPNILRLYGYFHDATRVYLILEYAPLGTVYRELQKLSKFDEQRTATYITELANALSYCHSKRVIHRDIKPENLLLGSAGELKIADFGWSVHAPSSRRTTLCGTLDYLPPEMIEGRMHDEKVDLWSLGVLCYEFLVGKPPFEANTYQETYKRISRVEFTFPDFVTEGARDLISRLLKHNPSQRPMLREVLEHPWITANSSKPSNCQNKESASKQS
Briefly: Inhibition of human Aurora A using Kemptide as substrate assessed as residual activity at 10 uM incubated for 10 mins prior to ATP addition measured after 20 mins by liquid scintillation counting analysis.

The target in assay [3] is Fibroblast growth factor receptor 1 (Homo sapiens) (UniProt P11362). Briefly: Inhibition of human FGFR1 using IGF-IRtide (12 to 527) as substrate assessed as residual activity at 10 uM incubated for 10 mins prior to ATP addition measured after 20 mins by liquid scintillation counting analysis.
Fibroblast growth factor receptor 1 (Homo sapiens), sequence (P11362 22-822 limits assumed): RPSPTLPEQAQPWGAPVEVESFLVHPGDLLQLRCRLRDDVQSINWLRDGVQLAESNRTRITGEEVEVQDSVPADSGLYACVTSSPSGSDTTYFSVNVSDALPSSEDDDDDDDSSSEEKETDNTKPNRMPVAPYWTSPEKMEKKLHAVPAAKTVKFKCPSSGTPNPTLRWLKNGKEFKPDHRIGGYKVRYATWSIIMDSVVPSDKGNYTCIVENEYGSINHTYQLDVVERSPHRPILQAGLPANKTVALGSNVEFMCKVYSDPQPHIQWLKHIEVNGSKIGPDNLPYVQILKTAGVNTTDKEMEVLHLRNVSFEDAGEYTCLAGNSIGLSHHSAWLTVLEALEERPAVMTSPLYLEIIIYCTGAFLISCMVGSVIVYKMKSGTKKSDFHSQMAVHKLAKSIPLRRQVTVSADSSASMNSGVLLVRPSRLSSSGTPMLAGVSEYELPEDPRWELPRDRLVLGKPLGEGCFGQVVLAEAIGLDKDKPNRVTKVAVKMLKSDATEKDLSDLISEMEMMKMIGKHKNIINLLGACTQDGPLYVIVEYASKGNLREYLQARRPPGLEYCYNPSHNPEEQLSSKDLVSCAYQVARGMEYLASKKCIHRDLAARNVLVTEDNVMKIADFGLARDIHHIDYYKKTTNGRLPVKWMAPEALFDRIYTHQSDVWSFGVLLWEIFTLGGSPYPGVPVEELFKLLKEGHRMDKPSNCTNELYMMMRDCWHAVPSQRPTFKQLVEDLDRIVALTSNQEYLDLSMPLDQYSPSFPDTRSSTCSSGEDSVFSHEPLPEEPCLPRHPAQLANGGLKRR
Assay [4] deals with Hepatocyte growth factor receptor (Homo sapiens) (UniProt P08581). Briefly: Inhibition of human HGFR using KKKSPGEYVNIEFG as substrate assessed as residual activity at 10 uM incubated for 10 mins prior to ATP addition measured after 20 mins by liquid scintillation counting analysis.
Hepatocyte growth factor receptor (Homo sapiens), sequence (P08581 whole entry): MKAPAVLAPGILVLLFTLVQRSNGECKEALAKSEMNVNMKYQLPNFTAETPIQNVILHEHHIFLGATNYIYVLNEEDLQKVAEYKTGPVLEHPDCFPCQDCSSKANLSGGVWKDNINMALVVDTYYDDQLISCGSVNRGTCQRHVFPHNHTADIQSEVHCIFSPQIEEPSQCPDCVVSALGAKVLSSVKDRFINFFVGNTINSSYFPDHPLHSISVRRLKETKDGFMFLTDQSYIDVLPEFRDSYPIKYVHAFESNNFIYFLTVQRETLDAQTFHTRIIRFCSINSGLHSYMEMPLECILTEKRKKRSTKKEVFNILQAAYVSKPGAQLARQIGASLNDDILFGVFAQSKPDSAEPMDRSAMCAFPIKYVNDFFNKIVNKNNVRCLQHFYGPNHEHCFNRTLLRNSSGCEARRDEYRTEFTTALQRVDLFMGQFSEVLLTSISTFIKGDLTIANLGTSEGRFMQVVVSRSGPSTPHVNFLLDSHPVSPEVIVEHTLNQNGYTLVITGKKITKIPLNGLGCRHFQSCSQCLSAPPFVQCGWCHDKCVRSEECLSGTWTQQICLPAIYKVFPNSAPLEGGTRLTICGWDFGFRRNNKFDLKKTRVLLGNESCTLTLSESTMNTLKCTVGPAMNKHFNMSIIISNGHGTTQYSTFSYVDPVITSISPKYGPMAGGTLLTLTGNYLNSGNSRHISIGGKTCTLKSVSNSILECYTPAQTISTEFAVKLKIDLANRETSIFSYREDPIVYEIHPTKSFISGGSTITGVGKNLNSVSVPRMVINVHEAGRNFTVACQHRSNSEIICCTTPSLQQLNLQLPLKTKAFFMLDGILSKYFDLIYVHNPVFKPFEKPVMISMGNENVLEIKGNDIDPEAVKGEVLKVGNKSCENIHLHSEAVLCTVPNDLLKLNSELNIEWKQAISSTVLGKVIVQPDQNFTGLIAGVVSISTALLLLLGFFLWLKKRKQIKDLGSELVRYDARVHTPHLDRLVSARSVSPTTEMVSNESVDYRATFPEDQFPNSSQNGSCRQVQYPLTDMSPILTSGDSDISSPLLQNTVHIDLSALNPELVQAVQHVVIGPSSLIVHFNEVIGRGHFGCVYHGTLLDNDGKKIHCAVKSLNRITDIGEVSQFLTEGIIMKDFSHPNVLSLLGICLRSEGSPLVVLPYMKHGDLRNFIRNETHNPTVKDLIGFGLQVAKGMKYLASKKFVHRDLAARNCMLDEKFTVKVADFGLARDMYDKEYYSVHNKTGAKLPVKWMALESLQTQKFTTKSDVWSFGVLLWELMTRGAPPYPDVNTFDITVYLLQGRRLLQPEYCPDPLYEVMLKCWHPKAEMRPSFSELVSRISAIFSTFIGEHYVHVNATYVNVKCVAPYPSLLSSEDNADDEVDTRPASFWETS
Assay [5] addresses Angiopoietin-1 receptor (Homo sapiens) (UniProt Q02763). Briefly: Inhibition of human Tie2 using TK substrate 2 as substrate assessed as residual activity at 10 uM incubated for 10 mins prior to ATP addition measured after 20 mins by liquid scintillation counting analysis.
The target in assay [6] is T3, Mitogen-activated protein kinase kinase kinase 5 (Homo sapiens) (UniProt Q99683).
T3 sequence (whole entry): T1 sequence (Q99683 whole entry)
The experiment in a line: Inhibition of human ASK1 using MBP as substrate assessed as residual activity at 10 uM incubated for 10 mins prior to ATP addition measured after 20 mins by liquid scintillation counting analysis.

For assay [7], the target named is Mitogen-activated protein kinase 10 (Homo sapiens) (UniProt P53779). Briefly: Inhibition of human JNK3 using JNK3tide as substrate assessed as residual activity at 10 uM incubated for 10 mins prior to ATP addition measured after 20 mins by liquid scintillation counting analysis.
Mitogen-activated protein kinase 10 (Homo sapiens), sequence (P53779 whole entry): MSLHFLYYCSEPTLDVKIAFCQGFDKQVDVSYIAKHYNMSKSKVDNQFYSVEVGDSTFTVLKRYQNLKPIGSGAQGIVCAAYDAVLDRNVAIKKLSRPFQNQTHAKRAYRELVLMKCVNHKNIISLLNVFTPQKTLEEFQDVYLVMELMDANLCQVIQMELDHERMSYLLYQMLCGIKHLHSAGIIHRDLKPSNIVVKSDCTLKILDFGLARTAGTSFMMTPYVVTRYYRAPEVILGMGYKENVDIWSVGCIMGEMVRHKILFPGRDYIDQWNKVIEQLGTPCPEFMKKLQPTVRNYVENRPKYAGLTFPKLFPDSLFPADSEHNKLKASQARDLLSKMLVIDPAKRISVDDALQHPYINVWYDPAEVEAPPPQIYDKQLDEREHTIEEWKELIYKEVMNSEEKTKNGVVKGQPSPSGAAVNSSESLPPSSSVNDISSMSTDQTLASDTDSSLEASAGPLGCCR
Assay [8] deals with Casein kinase II (Homo sapiens) (UniProt P67870+P68400+P19784). Briefly: Inhibition of human CK2 using RRRDDDSDDD as substrate assessed as residual activity at 10 uM incubated for 10 mins prior to ATP addition measured after 20 mins by liquid scintillation counting analysis. The format is protein-complex assay.

Angiopoietin-1 receptor (Homo sapiens), sequence (Q02763 whole entry): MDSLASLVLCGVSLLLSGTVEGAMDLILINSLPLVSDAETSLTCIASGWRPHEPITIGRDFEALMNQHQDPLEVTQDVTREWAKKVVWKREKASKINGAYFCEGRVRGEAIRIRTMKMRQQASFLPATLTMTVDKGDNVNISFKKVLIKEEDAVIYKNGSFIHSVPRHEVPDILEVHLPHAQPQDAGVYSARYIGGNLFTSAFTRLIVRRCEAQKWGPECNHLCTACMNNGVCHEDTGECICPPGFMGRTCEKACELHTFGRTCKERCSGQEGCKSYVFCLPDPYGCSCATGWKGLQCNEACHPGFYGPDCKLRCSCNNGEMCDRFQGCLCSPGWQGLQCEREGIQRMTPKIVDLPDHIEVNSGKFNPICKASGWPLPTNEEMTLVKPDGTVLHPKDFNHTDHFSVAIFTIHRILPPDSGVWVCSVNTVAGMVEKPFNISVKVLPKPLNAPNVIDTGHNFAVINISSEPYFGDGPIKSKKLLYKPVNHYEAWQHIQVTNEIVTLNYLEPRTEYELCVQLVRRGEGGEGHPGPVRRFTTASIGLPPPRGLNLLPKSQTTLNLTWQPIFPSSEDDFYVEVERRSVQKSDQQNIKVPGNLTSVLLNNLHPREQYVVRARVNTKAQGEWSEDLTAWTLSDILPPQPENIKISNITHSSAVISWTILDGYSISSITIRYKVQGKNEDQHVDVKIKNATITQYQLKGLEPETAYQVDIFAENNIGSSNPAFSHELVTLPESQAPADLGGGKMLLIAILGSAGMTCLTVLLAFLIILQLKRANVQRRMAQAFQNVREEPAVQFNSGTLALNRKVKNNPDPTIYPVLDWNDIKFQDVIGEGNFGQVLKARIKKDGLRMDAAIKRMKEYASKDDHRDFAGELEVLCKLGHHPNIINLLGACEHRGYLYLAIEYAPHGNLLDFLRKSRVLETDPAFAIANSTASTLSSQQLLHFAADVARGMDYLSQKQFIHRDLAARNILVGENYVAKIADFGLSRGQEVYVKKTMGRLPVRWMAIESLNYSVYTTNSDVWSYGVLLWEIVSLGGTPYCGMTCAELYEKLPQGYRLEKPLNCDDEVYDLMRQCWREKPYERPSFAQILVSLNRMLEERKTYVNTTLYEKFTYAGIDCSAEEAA

As for `O=C(O)CCCN1C(=O)/C(=C/c2ccc(-c3c(Cl)cccc3Cl)o2)SC1=S`, the IC50 in assay [1] was determined as 500 nM.

On to `O=C(O)CN1C(=O)/C(=C/c2ccncc2)SC1=S`, for which the half-inhibitory concentration (IC50) in assay [1] was above 33000 nM.

As for `O=C(O)CN1C(=O)/C(=C/c2ccco2)SC1=S`, in assay [1], the IC50 is above 33000 nM.

Regarding `O=C1/C(=C/c2ccc(-c3ccc(Cl)c(Cl)c3)o2)SC(=S)N1c1ccc(F)cc1`, the concentration for half-maximal inhibition (IC50) in assay [1] is above 33000 nM.

In the case of `O=C(O)CC(C(=O)O)N1C(=O)/C(=C/c2ccc(-c3c(Cl)cccc3Cl)o2)SC1=S` (stereo not drawn), the half-inhibitory concentration (IC50) in assay [1] was found to be 1000 nM.

As for `O=C(O)CCN1C(=O)/C(=C/c2ccc(-c3cccc(Cl)c3)o2)SC1=S`, 1000 nM corresponded to half-maximal inhibition in assay [1] (IC50).

The compound `CCCC(C(=O)O)N1C(=O)/C(=C/c2ccc(-c3ccc(Br)cc3)o2)SC1=S` (stereo not drawn) gave an IC50 in assay [1] of 500 nM.

`CCC(C(=O)O)N1C(=O)/C(=C/c2ccc(-c3ccc(Br)cc3)o2)SC1=S` (stereo not drawn): the half-inhibitory concentration (IC50) in assay [1] is 500 nM.

Consider `CSCCC(C(=O)O)N1C(=O)/C(=C/c2ccc(-c3ccc(Cl)c(Cl)c3)o2)SC1=S` (stereo not drawn), for which the IC50 in assay [1] was determined as 750 nM.

As to `COC(=O)CCCN1C(=O)/C(=C/c2ccc(-c3ccccc3F)o2)SC1=S`, in assay [1], the half-inhibitory concentration (IC50) is above 33000 nM.

For the compound `O=C(O)CCN1C(=O)/C(=C/c2ccc(-c3ccccc3F)o2)SC1=S`, the Activity came out at 39% in assay [2]; 22% in assay [3]; 32% in assay [4]; 44% in assay [5]; 2.5% in assay [6]; 87% in assay [7]. Further, the Activity in assay [8] came to 56%. Also, the IC50 in assay [1] worked out at 300 nM.

Turning to `O=C(O)CCCCCN1C(=O)/C(=C/c2ccc(-c3ccccc3Cl)o2)SC1=S`, half-maximal inhibition in assay [1] (IC50) was put at 500 nM.

As for `CCCC(C(=O)O)N1C(=O)/C(=C/c2ccc(-c3ccc([N+](=O)[O-])cc3)o2)SC1=S` (stereo not drawn), the midpoint of inhibition in assay [1], the IC50, lay at 1800 nM.

In assay [1], `CCC(C(=O)O)N1C(=O)/C(=C/c2ccc(-c3cccc(Cl)c3)o2)SC1=S` (stereo not drawn) showed a half-inhibitory concentration (IC50) of 750 nM.

For the compound `O=C(O)c1ccc(N2C(=O)/C(=C/c3cccnc3)SC2=S)cc1`, in assay [1], the half-maximal inhibitory concentration (IC50) is above 33000 nM.

In assay [1], `O=C1NC(=S)S/C1=C\c1cccc(Br)c1` displayed an IC50 above 33000 nM.

`O=C(O)CN1C(=O)/C(=C/c2ccc(-c3ccccc3F)o2)SC1=S` had a half-maximal inhibitory concentration (IC50) in assay [1] of 3000 nM.

In the case of `O=C(O)CCN1C(=O)/C(=C/c2ccc(-c3ccc([N+](=O)[O-])cc3)o2)SC1=S`, the midpoint of inhibition in assay [1], the IC50, lay at 650 nM.

Take `O=C(O)CCCN1C(=O)/C(=C/c2ccc(-c3cc(Cl)ccc3Cl)o2)SC1=S`: in assay [1], it took 350 nM to reach half-maximal inhibition (IC50).

The compound `O=C(O)CCCN1C(=O)/C(=C/c2ccc(-c3cccc(Cl)c3)o2)SC1=S` returned an IC50 in assay [1] of 350 nM.

For the compound `O=C(O)CCN1C(=O)/C(=C/c2ccc(-c3ccccc3Cl)o2)SC1=S`, in assay [1], it took 750 nM to reach half-maximal inhibition (IC50).

Consider `O=C(O)CN1C(=O)/C(=C/c2ccc(-c3ccccc3Cl)o2)SC1=S`, for which it took 1250 nM to reach half-maximal inhibition in assay [1] (IC50).

In assay [1], `CCCC(C(=O)O)N1C(=O)/C(=C/c2ccc(-c3ccc(Cl)c(Cl)c3)o2)SC1=S` (stereo not drawn) returned an IC50 of 3900 nM.

`COC(=O)CCCN1C(=O)/C(=C/c2ccc(-c3ccc(Br)cc3)o2)SC1=S` returned an IC50 in assay [1] above 33000 nM.

`COC(=O)c1ccc(/C=C2\SC(=S)N(c3ccc(O)c(C(=O)O)c3)C2=O)cc1` gave a 50% inhibitory concentration (IC50) in assay [1] above 33000 nM.

For `O=C(O)CCCN1C(=O)/C(=C/c2ccc(-c3ccc(Br)cc3)o2)SC1=S`, the Activity came to 100% in assay [2]; 10% in assay [3]; 51% in assay [4]; 28% in assay [5]; 3% in assay [6]; 92% in assay [7]. For the same compound, the Activity in assay [8] stood at 28%. In assay [1], the IC50 came to 200 nM.

Regarding `O=C(O)CCCN1C(=O)/C(=C/c2ccc(-c3ccccc3F)o2)SC1=S`, in assay [1], the IC50 stood at 3000 nM.

`O=C1/C(=C/c2ccc(-c3ccc(Br)cc3)o2)SC(=S)N1c1cccc(O)c1` registered an IC50 in assay [1] of 2000 nM.

In assay [1], `O=C1NC(=S)S/C1=C\c1ccc(-c2ccccc2[N+](=O)[O-])o1` displayed an IC50 above 33000 nM.

Turning to `O=C(O)CCCN1C(=O)/C(=C/c2ccc(-c3ccccc3Cl)o2)SC1=S`, the Activity in assay [2] worked out at 14%; in assay [3], 16%; in assay [4], 25%; in assay [5] it was 22%; in assay [6] it was 3.5%; in assay [7], 41%. For the same compound, the Activity in assay [8] turned out to be 15%. The compound further had an IC50 in assay [1] of 300 nM.

In turn, `O=C(O)C(Cc1ccccc1)N1C(=O)/C(=C/c2ccncc2)SC1=S` (stereo not drawn) displayed an IC50 in assay [1] above 33000 nM.

For `O=C(O)CCCCCN1C(=O)/C(=C/c2ccc(-c3ccc(Br)cc3)o2)SC1=S`, the Activity amounted to 21% in assay [2]; 5% in assay [3]; 7% in assay [4]; 46% in assay [5]; 3% in assay [6]; 65% in assay [7]. Besides, the Activity in assay [8] was 34%. Also, in assay [1], the half-inhibitory concentration (IC50) came to 200 nM.

With `O=C1/C(=C/c2ccco2)SC(=S)N1c1cccnc1`, the concentration for half-maximal inhibition (IC50) in assay [1] was above 33000 nM.

Consider `O=C(O)CC(C(=O)O)N1C(=O)/C(=C/c2ccc(-c3ccc(Br)cc3)o2)SC1=S` (stereo not drawn), for which the midpoint of inhibition in assay [1], the IC50, lay at 2800 nM.

Take `CCOC(=O)c1ccc(-c2ccc(/C=C3\SC(=S)N(C(CC(=O)O)C(C)=O)C3=O)o2)cc1` (stereo not drawn): in assay [1], the IC50 is 800 nM.

`O=C1NC(=S)S/C1=C\c1cccnc1` returned a half-maximal inhibitory concentration (IC50) in assay [1] above 33000 nM.

As to `CCc1ccc(-c2ccc(/C=C3\SC(=S)N(C(CC(=O)O)C(=O)O)C3=O)o2)cc1` (stereo not drawn), inhibition in assay [1] was half-maximal at 1800 nM (IC50).

With `CCC(C(=O)O)N1C(=O)/C(=C/c2ccc(-c3cc(Cl)ccc3Cl)o2)SC1=S` (stereo not drawn), 500 nM corresponded to half-maximal inhibition in assay [1] (IC50).

In assay [1], `O=C1/C(=C/c2ccc(Cl)cc2Cl)SC(=S)N1Nc1ccccc1` had an IC50 above 33000 nM.

`O=C(O)CCCCCN1C(=O)/C(=C/c2ccc(-c3cccc(C(F)(F)F)c3)o2)SC1=S` displayed a half-maximal inhibitory concentration (IC50) in assay [1] of 500 nM.

For orientation: IC50 means the concentration that inhibits the measured activity by half. Lower therefore signals greater potency.

Values taken from ChEMBL document CHEMBL2346522, “Rational design of apoptosis signal-regulating kinase 1 inhibitors: discovering novel structural scaffold” (Eur J Med Chem, 2013).
